Test results reported in ChEMBL document CHEMBL1128719, “The synthesis, structure-activity, and structure-side effect relationships of a series of 8-alkoxy- and 5-amino-8-alkoxyquinolone antibacterial agents” (J Med Chem, 1995).
≈ marks a conversion by molar mass, not a printed value.

Assays:
Escherichia coli [1] = assay: In vitro antibacterial activity was tested for Escherichia coli H560; type: functional
Summary of the method: (§1)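 Microtitration (microdilution) MIC determination in μg/mL against a panel of Gram-positive, Gram-negative and anaerobic organisms. Values come from duplicate or triplicate experiments and are stated accurate to ±50%.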

Escherichia coli [2] = assay: In vitro antibacterial activity was tested for Escherichia coli Vogel; type: functional; summary of the method: as §1
Enterobacter cloacae = assay: In vitro antibacterial activity was tested for Enterobacter cloacae HA2646; type: functional
Klebsiella pneumoniae = assay: In vitro antibacterial activity was tested for Klebsiella pneumoniae MGH-2; type: functional; summary of the method: as §1
Providencia rettgeri = assay: In vitro antibacterial activity was tested for Providencia rettgeri H1771; type: functional; summary of the method: as §1
Pseudomonas aeruginosa = assay: In vitro antibacterial activity was tested for Pseudomonas aeruginosa UI-18; type: functional; summary of the method: as §1
Staphylococcus aureus [3] = assay: In vitro antibacterial activity was tested for Staphylococcus aureus H228; type: functional; summary of the method: as §1
Staphylococcus aureus [4] = assay: In vitro antibacterial activity was tested for Staphylococcus aureus UC-76; type: functional; summary of the method: as §1
Streptococcus pneumoniae = assay: In vitro antibacterial activity was tested for Streptococcus pneumoniae SV-1; type: functional; summary of the method: as §1
V79 = assay: Clonogenic cytotoxicity against Chinese hamster V-79 cells; type: functional, cell-based; conditions: Cricetulus griseus
Streptococcus pyogenes = assay: In vitro antibacterial activity was tested for Streptococcus pyogenes C203; type: functional; summary of the method: as §1
Enterococcus faecalis = assay: In vitro antibacterial activity was tested for Streptococcus faecalis MGH-2; type: functional; summary of the method: as §1
Bacteroides fragilis = assay: In vitro antibacterial activity against Bacteroides fragilis BFA; type: functional; summary of the method: as §1
Clostridioides difficile = assay: In vitro antibacterial activity was tested for Clostridium diff CD1-1; type: functional
Clostridium perfringens = assay: In vitro antibacterial activity against Clostridium perfringens CP 3-1; type: functional
[5] = system: Peptoniphilus asaccharolyticus; assay: In vitro antibacterial activity was tested for Pepto asac PA 3-1; type: functional; summary of the method: as §1
Cutibacterium acnes = assay: In vitro antibacterial activity was tested for Propion acnes PA5-1; type: functional; summary of the method: as §1

| Structure (SMILES) | MIC (Escherichia coli [1]) [µg/mL] | MIC (Escherichia coli [2]) [µg/mL] | MIC (Enterobacter cloacae) [µg/mL] | MIC (Klebsiella pneumoniae) [µg/mL] | MIC (Providencia rettgeri) [µg/mL] | MIC (Pseudomonas aeruginosa) [µg/mL] | MIC (Staphylococcus aureus [3]) [µg/mL] | MIC (Staphylococcus aureus [4]) [µg/mL] | MIC (Streptococcus pneumoniae) [µg/mL] | IC50 (V79) [µg/mL] | MIC (Streptococcus pyogenes) [µg/mL] | MIC (Enterococcus faecalis) [µg/mL] | MIC (Bacteroides fragilis) [µg/mL] | MIC (Clostridioides difficile) [µg/mL] | MIC (Clostridium perfringens) [µg/mL] | MIC [5] [µg/mL] | MIC (Cutibacterium acnes) [µg/mL] |
| --- | --- | --- | --- | --- | --- | --- | --- | --- | --- | --- | --- | --- | --- | --- | --- | --- | --- |
| CCOc1c(N2CCCC(N)C2)c(F)cc2c(=O)c(C(=O)O)cn(C3CC3)c12 (stereo unspecified) | 0.2 (≈ 0.514 µM) | 0.2 (≈ 0.514 µM) | 0.4 (≈ 1.03 µM) | 0.4 (≈ 1.03 µM) | 0.8 (≈ 2.05 µM) | 3.1 (≈ 7.96 µM) | 0.1 (≈ 0.257 µM) | 0.025 (≈ 0.0642 µM) | 0.2 (≈ 0.514 µM) | 210 (≈ 539 µM) | 0.2 (≈ 0.514 µM) | 0.2 (≈ 0.514 µM) | – | – | – | – | – |
| CCNCC1CCN(c2c(F)cc3c(=O)c(C(=O)O)cn(C4CC4)c3c2OC)C1 (stereo unspecified) | 0.05 (≈ 0.124 µM) | 0.1 (≈ 0.248 µM) | 0.1 (≈ 0.248 µM) | 0.2 (≈ 0.496 µM) | 0.4 (≈ 0.991 µM) | 1.6 (≈ 3.97 µM) | 0.025 (≈ 0.062 µM) | 0.006 (≈ 0.0149 µM) | 0.013 (≈ 0.0322 µM) | – | 0.013 (≈ 0.0322 µM) | 0.025 (≈ 0.062 µM) | 0.4 (≈ 0.991 µM) | 0.2 (≈ 0.496 µM) | 0.05 (≈ 0.124 µM) | 0.2 (≈ 0.496 µM) | 0.4 (≈ 0.991 µM) |
| COc1c(N2CCCC(N)C2)c(F)cc2c(=O)c(C(=O)O)cn(C3CC3)c12 (stereo unspecified) | 0.05 (≈ 0.133 µM) | 0.1 (≈ 0.266 µM) | 0.1 (≈ 0.266 µM) | 0.2 (≈ 0.533 µM) | 0.4 (≈ 1.07 µM) | 1.6 (≈ 4.26 µM) | 0.05 (≈ 0.133 µM) | 0.006 (≈ 0.016 µM) | 0.013 (≈ 0.0346 µM) | – | 0.013 (≈ 0.0346 µM) | 0.025 (≈ 0.0666 µM) | 0.4 (≈ 1.07 µM) | 0.8 (≈ 2.13 µM) | 0.4 (≈ 1.07 µM) | 0.8 (≈ 2.13 µM) | 0.2 (≈ 0.533 µM) |
| COc1c(N2CCN(C)CC2)c(F)cc2c(=O)c(C(=O)O)cn(C3CC3)c12 | 0.1 (≈ 0.266 µM) | 0.1 (≈ 0.266 µM) | 0.1 (≈ 0.266 µM) | 0.2 (≈ 0.533 µM) | 0.4 (≈ 1.07 µM) | 0.8 (≈ 2.13 µM) | 0.1 (≈ 0.266 µM) | 0.05 (≈ 0.133 µM) | 0.1 (≈ 0.266 µM) | – | 0.1 (≈ 0.266 µM) | 0.2 (≈ 0.533 µM) | 0.2 (≈ 0.533 µM) | 0.8 (≈ 2.13 µM) | 0.2 (≈ 0.533 µM) | 1.6 (≈ 4.26 µM) | 0.4 (≈ 1.07 µM) |
| CCOc1c(N2CCC(C)(CN)C2)c(F)c(N)c2c(=O)c(C(=O)O)cn(C3CC3)c12 (stereo unspecified) | 0.1 (≈ 0.239 µM) | 0.2 (≈ 0.478 µM) | 0.4 (≈ 0.956 µM) | 0.8 (≈ 1.91 µM) | 1.6 (≈ 3.82 µM) | 3.1 (≈ 7.41 µM) | 0.1 (≈ 0.239 µM) | 0.025 (≈ 0.0597 µM) | 0.05 (≈ 0.119 µM) | – | 0.1 (≈ 0.239 µM) | 0.1 (≈ 0.239 µM) | 3.1 (≈ 7.41 µM) | 6.3 (≈ 15.1 µM) | 0.4 (≈ 0.956 µM) | 0.8 (≈ 1.91 µM) | 3.1 (≈ 7.41 µM) |
| COc1c(N2CCC(N)CC2)c(F)c(N)c2c(=O)c(C(=O)O)cn(C3CC3)c12 | 0.05 (≈ 0.128 µM) | 0.1 (≈ 0.256 µM) | 0.1 (≈ 0.256 µM) | 0.2 (≈ 0.512 µM) | 0.4 (≈ 1.02 µM) | 1.6 (≈ 4.1 µM) | 0.05 (≈ 0.128 µM) | 0.013 (≈ 0.0333 µM) | 0.013 (≈ 0.0333 µM) | 60 (≈ 154 µM) | 0.025 (≈ 0.064 µM) | 0.05 (≈ 0.128 µM) | 3.1 (≈ 7.94 µM) | 3.1 (≈ 7.94 µM) | 0.8 (≈ 2.05 µM) | 1.6 (≈ 4.1 µM) | 3.1 (≈ 7.94 µM) |
| COc1c(N2CCNCC2)c(F)cc2c(=O)c(C(=O)O)cn(C3CC3)c12 | 0.025 (≈ 0.0692 µM) | 0.05 (≈ 0.138 µM) | 0.025 (≈ 0.0692 µM) | 0.1 (≈ 0.277 µM) | 0.1 (≈ 0.277 µM) | 0.8 (≈ 2.21 µM) | 0.2 (≈ 0.553 µM) | 0.05 (≈ 0.138 µM) | 0.1 (≈ 0.277 µM) | – | 0.1 (≈ 0.277 µM) | 0.2 (≈ 0.553 µM) | 0.8 (≈ 2.21 µM) | 1.6 (≈ 4.43 µM) | 0.4 (≈ 1.11 µM) | 3.1 (≈ 8.58 µM) | 0.4 (≈ 1.11 µM) |
| COc1c(N2CCC(C)(CN)C2)c(F)c(N)c2c(=O)c(C(=O)O)cn(C3CC3)c12 (stereo unspecified) | 0.05 (≈ 0.124 µM) | 0.1 (≈ 0.247 µM) | 0.1 (≈ 0.247 µM) | 0.2 (≈ 0.495 µM) | 0.8 (≈ 1.98 µM) | 3.1 (≈ 7.66 µM) | 0.025 (≈ 0.0618 µM) | 0.006 (≈ 0.0148 µM) | 0.013 (≈ 0.0321 µM) | 140 (≈ 346 µM) | 0.025 (≈ 0.0618 µM) | 0.05 (≈ 0.124 µM) | 1.6 (≈ 3.96 µM) | 1.6 (≈ 3.96 µM) | 0.8 (≈ 1.98 µM) | 0.8 (≈ 1.98 µM) | 1.6 (≈ 3.96 µM) |
